# Fewer inactive variants are shown than the library holds.
# B1: tRNA (parent)
# chain: GUUCCGUUGGCGUAAUGGUAACGCGUCUCCCUCCUAAGGAGAAGACUGCGGGUUCGAGUCCCGUACGGAACG
# Variants of: B1
# Experiment: yeast fitness relative to wild type (ratio to wild type); higher = fitter; tRNA-Arg(CCU), competitive growth, 37 C, YPD
# In short: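 The tRNA-Arg(CCU) gene variants were made by chemical synthesis with a 3% per-site mutation rate at 69 sites and inserted at the native genomic locus of Saccharomyces cerevisiae. After pooling, the strains were competed in YPD at 37°C for 24 hours in six parallel replicates. Gene amplicons from the start population and each end population were read by 100-nucleotide paired-end sequencing, and Darwinian fitness relative to wild type was taken from genotype frequency changes. Genotypes needed ≥ 100 starting reads, and estimates < 0.5 were set to 0.5.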
row,Variant,yeast fitness
1,G6A A36G,0.89
2,G6A A36U,0.604
3,G6A A21C U47A G58A A65C,≤ 0.5
4,C5U U64G,0.853
5,C5U U64C,0.932
6,C5U U64A,0.933
7,C5U U19A A40C C49G C55G A69U,≤ 0.5
8,G6A A14U C55U C61A,≤ 0.5
9,G6A A20U U53A G58A,0.538
10,C5U G56A U59G,0.516
11,G6A A14C C24U G50A A57U A70U,0.745
12,C5U U13A A43G A45G C62G,≤ 0.5
13,C5U U53C,0.747
14,C5U U53A,0.604
15,G6A A15C C33G A36C,≤ 0.5
16,G6A A21U A45U G48C A57C G67U,≤ 0.5
17,C5U U7A A20C G68C,≤ 0.5
18,G6A A21G A37C A57C,≤ 0.5
19,C5U U13C C30U A40G C55A G63C A65C,≤ 0.5
20,G6A A20G C29A A70U,≤ 0.5
21,C5U U19G G23A,≤ 0.5

row,Variant,yeast fitness
1,G6A A20U C61U G67A G68U,≤ 0.5
2,C5U U19G G23A C46A,≤ 0.5
3,G6A A20C,0.714
4,G6A A20U,0.851
5,C5U U13C A20U A37C G44C,≤ 0.5
6,C5U U35A,0.615
7,C5U U35G,0.592
8,G6A A20G A36G C49G C61A,≤ 0.5
9,G6A A21G U35C A70C,≤ 0.5
10,G6A A15G C22A G25A C33U G52C G56C,≤ 0.5
11,G6A A21G C55U G56A,≤ 0.5
12,G6A A14G C46G C62G,≤ 0.5
13,G6A A14G C22G,≤ 0.5
14,G6A A15U G23A C33A U54A,≤ 0.5
15,C5U U26A G68C,0.663
16,C5U U28C C33G G38A U64G,≤ 0.5
17,G6A A20U C29G C49G G63C,≤ 0.5
18,C5U U19C A21U C31U A42G A43U A65C,≤ 0.5
19,C5U U13A C29G C31A C61U,≤ 0.5
20,C5U U16A C34A,≤ 0.5
21,C5U U28A G41A A70U,≤ 0.5

row,Variant,yeast fitness
1,C5U U13G G44A A57U,0.642
2,C5U U32A G50A,0.581
3,C5U U26A U59C,0.722
4,C5U U13A A70U,0.737
5,C5U U19G A21U C29G,≤ 0.5
6,C5U U13C G39C A45G,≤ 0.5
7,G6A A20U C27U A57U,≤ 0.5
8,G6A A20U A21G C61U,≤ 0.5
9,C5U G52C,0.622
10,C5U U26A A69C,0.78
11,C5U U28A C34U C61U,≤ 0.5
12,C5U U8C A36G A40G C60A,≤ 0.5
13,C5U U28A G41A,0.534
14,G6A A36U C66U G67A,≤ 0.5
15,C5U U19C A69G,0.706
16,C5U U13A C29G C31A,0.593
17,C5U U13A C29G C31G,≤ 0.5
18,G6A A15G C29A,≤ 0.5
19,G6A A15G C29U,0.607
20,G6A A14C C24U,0.597
21,C5U U13C U19A A21U C24A U54C U59C C66G,≤ 0.5

row,Variant,yeast fitness
1,C5U U13C U19A A21U C24A U54C,≤ 0.5
2,C5U U16A,0.882
3,G6A A15U A20G,≤ 0.5
4,G6A A15G C46A,0.557
5,C5U U26A A65G,0.739
6,G6A A20U C49U,0.542
7,G6A A20G C24U A40G A43G,≤ 0.5
8,C5U U8C C11G A15U A36U G38A C61U A70U,0.564
9,C5U U8C C31G C33G C34U G68A,≤ 0.5
10,G6A A14U G23A C29G C46A C55G G68A A70C,≤ 0.5
11,G6A A15C G51A A57U G68A,≤ 0.5
12,C5U U28A U35C U59A,≤ 0.5
13,C5U U7G G25C G39A C66U,≤ 0.5
14,C5U U32C A45C,0.733
15,C5U U7C C30G A42C G52A C55U C66U,≤ 0.5
16,C5U G56A G68C A69U,≤ 0.5
17,C5U U13C C24G U26C A37G U54G,≤ 0.5
18,C5U U8A G18C A20G,0.537
19,C5U G56C A65G,0.536
20,C5U U26A C55G,≤ 0.5
21,C5U U32C C55U,0.564

# — the RNAGym collection of RNA variant scans (doi:10.1126/science.aae0568)
